UCH37 inh = blocks the human deubiquitinase UCH37. Q9Y5K5. 330,000 tested, 0.33% active. purified proteasome/UCH37, Ub-AMC cleavage fluorescence. AID 588478. inhibition, % (no concentration beside the values);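 active = mean inhibition over replicate wells above about 20%, limit read from the data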;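 also: 0% = compound-free wells with enzyme and 100% = wells lacking proteasome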
Target sequence (Q9Y5K5 whole entry, looked up): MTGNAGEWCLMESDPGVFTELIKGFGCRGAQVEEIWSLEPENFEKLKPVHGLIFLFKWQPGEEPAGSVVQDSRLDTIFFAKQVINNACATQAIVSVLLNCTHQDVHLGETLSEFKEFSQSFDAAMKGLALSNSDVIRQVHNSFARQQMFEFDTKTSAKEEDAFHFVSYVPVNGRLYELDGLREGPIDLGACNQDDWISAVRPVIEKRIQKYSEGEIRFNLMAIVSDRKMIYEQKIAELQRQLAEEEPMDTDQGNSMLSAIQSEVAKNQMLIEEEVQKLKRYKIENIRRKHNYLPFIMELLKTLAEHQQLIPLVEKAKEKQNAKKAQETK
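System: Proteasome-associated human UCH37 deubiquitinase; Input: 0.15 nM proteasome in added enzyme buffer; Also added: Ub-AMC substrate from 1 µM stock; Incubation: 30 min compound-proteasome preincubation then 25 min substrate reaction, room temperature; Detection: fluorescence, ex 355 nm, em 460 nm; Read-out: % inhibition of Ub-AMC cleavage fluorescence; Benchmarks: no-proteasome and no-compound wells.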
SENP1 inh = inhibitors of human SENP1 SUMO protease catalytic domain; Q9P0U3; recombinant SENP1 catalytic domain, CyPet-SUMO1-YPet FRET cleavage; inhibition, % at 10 µM; 360,000 tested, 0.21% active;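 active = inhibition at least 30% at 10 µM, raw YFP signal under a set limit, fluorescence ratio 0.5 to 1.5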;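 also: 0% = enzyme with DMSO and 100% = no enzyme wells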
Target sequence (Q9P0U3 419-644 limits assumed): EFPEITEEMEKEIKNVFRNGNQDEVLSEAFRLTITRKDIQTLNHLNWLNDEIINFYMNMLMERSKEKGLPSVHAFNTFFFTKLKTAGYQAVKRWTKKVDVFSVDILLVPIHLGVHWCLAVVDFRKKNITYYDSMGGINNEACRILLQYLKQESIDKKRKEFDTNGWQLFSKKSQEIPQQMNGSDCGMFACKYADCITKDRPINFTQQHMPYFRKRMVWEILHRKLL
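Test system: recombinant human SENP1 catalytic domain, His6-tagged / Medium: pH 8 Tris buffer with EDTA, NaCl, BME, BSA, NP40, catalase / Also added: SUMO1 FRET substrate flanked by Cypet and Ypet, 25 nM / Times: 50 min reaction at room temperature / Signal: FRET, CFP and YFP emission / Control set: no-enzyme low control and enzyme-plus-DMSO high control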
NadD block = NadD (S. aureus) enzyme inhibition; 360,000 tested, 0.78% active; purified NadD enzyme, colorimetric absorbance read-out; inhibition, % at 20 µM; in the data active = inhibition above about 26%
GRIN3A LBD mod = modulates the human NR3A ligand-binding domain; AID 1259313; NR3A LBD differential scanning fluorimetry, Tm shift; 0% = protein alone, 100% = glycine-bound protein; Tm shift relative to glycine control, % at 25 µM; 340,000 tested, 2.5% active;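 active = melting temperature shift of at least 10% of the positive control shift, at one fixed dose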
ATG4B inh = inhibitors of human ATG4B cysteine protease. ATG4B cleavage of LC3-PLA2, NBD-HPC fluorescence, 1 h. 340,000 tested, 0.51% active. Q9Y4P1. AID 504462. inhibition, % at 8.33 µM; in the data active = inhibition above about 40%
* = called active by the depositor. Hits are enriched below; roughly 3.6% of the tested compounds scored in any of these assays.

Screening CC(C)Nc1nc(-c2ccccc2F)c2sc(-c3ccccc3)cc2n1 returned SENP1 inh -165 and NadD block 4.
For N=C(N)c1ccc(Cl)cc1 the results were UCH37 inh 2, SENP1 inh 2, NadD block -5, GRIN3A LBD mod -1 and ATG4B inh -5.
O=C(COc1cc(Cl)c(Cl)cc1Cl)Nc1ccc([N+](=O)[O-])cc1Cl was read as UCH37 inh 6, SENP1 inh 1, NadD block -4, GRIN3A LBD mod 10* and ATG4B inh 0.
`S=C(N/N=C/c1ccc(Cl)c(Cl)c1)Nc1ccccc1Cl` gave SENP1 inh 0, NadD block 12, GRIN3A LBD mod 38* and ATG4B inh -6.
Screening CNC(=O)c1ccc(N(Cc2ccccc2C)S(C)(=O)=O)cc1 returned UCH37 inh 5, SENP1 inh 3, NadD block 3, GRIN3A LBD mod -1 and ATG4B inh 1.
`Cc1cc(NN=C2CC(C)CC(C)(C)C2)nc2ccccc12` (stereo not drawn) gave UCH37 inh -6.
`CCC(=O)Nc1ccc(Cl)c(NC(=S)NC(=O)COc2ccc(Cl)cc2)c1` gave UCH37 inh 1, SENP1 inh 0, NadD block 2, GRIN3A LBD mod 26* and ATG4B inh -10.
Screening COc1ccc(OC)c2[nH]c(C(=O)N/N=C/c3ccccc3O)cc12 returned SENP1 inh -20, NadD block 8, GRIN3A LBD mod 18* and ATG4B inh 5.
For C/C(C=Nn1c(-c2cc(C)[nH]n2)n[nH]c1=S)=C\c1ccccc1 the results were UCH37 inh 6.
For Cc1ccc(-c2nnc(-c3cccc(NC(=O)c4cccs4)c3)o2)cc1 the results were UCH37 inh 3, SENP1 inh 3, NadD block -3, GRIN3A LBD mod 20* and ATG4B inh -23.
O=C(NCc1ccccc1)c1noc2c1CCCC2 was read as UCH37 inh 2, SENP1 inh 1, NadD block -7, GRIN3A LBD mod 2 and ATG4B inh 9.
For Cc1ccc(CC(=O)Nc2cc([N+](=O)[O-])ccc2F)cc1 the results were UCH37 inh 2, SENP1 inh 1, NadD block -3, GRIN3A LBD mod -4 and ATG4B inh 1.
`C#CCOCCOCCOCCNc1nc(N2CCN(C(=O)CCCCCCCCCCNC(=O)Cn3cc(C[C@@H](C)O)nn3)CC2)nc(N2CCN(C(=O)CCCCCCCCCCNC(=O)[C@H](CCCCN)n3cc(C[C@@H](C)CC)nn3)CC2)n1` gave SENP1 inh -6, NadD block 44*, GRIN3A LBD mod 13* and ATG4B inh 21.
For CCOC(=O)C1=C(C)N=c2s/c(=C\c3ccc(OCC(=O)O)cc3)c(=O)n2C1c1ccc(Cl)cc1 (stereo not drawn) the results were SENP1 inh -33, NadD block 16, GRIN3A LBD mod 7 and ATG4B inh 6.
Screening C(/C=C/c1ccccc1)=NNc1nc2ccccc2s1 returned UCH37 inh -9.
Screening Cc1ccc(C=NNC(=O)C[n+]2ccccc2)o1 returned UCH37 inh 6.
O=C(NN=C/C=C/c1ccc2c(c1)OCO2)c1ccc(F)cc1 was read as UCH37 inh -6.
For Cn1c(NCc2c(O)ccc3ccccc23)nc2ccccc21 the results were UCH37 inh -1, SENP1 inh -26, NadD block 14, GRIN3A LBD mod 14* and ATG4B inh -18.
`CN1c2ccsc2C(O)=C(C(=S)Nc2ccccc2)S1(=O)=O` gave UCH37 inh 21*, SENP1 inh -52, NadD block -7, GRIN3A LBD mod 1 and ATG4B inh -6.
`COc1ccc(-c2nn(-c3ccccc3)cc2C=NNS(=O)(=O)c2ccccc2)cc1` gave UCH37 inh 5.
`CC(=O)Nc1ccc(NC(=O)C2CCCN2/C=C/C(=O)C(F)(F)F)cc1` (stereo not drawn) gave UCH37 inh 9, SENP1 inh 0, NadD block -5, GRIN3A LBD mod 1 and ATG4B inh -6.
Screening CCC(=O)N(C)/C=C1\Sc2ccccc2C1=O returned UCH37 inh 4, SENP1 inh -102, NadD block -5, GRIN3A LBD mod 2 and ATG4B inh 15.
For CC(C)=CCc1cc(-c2oc3cc(O)cc(O)c3c(=O)c2O)ccc1O the results were UCH37 inh 8, SENP1 inh 17, NadD block 6, GRIN3A LBD mod 21* and ATG4B inh 11.
O=C(Nc1ccc(NC(=O)c2ccco2)cc1)c1ccc2c(c1)OCO2 was read as UCH37 inh -2, SENP1 inh -4, NadD block 3, GRIN3A LBD mod 12* and ATG4B inh 6.
O=C(NNC(=O)c1ccccc1OCc1ccccc1)c1ccccc1F was read as UCH37 inh 2, SENP1 inh 2, NadD block -7, GRIN3A LBD mod 10* and ATG4B inh 10.
`COc1cccc(Cn2cnc3c(NS(=O)(=O)c4cccc(Cl)c4Cl)c(C)c(C)cc32)c1` gave UCH37 inh -1, SENP1 inh 3, NadD block 30*, GRIN3A LBD mod -6 and ATG4B inh -11.
Screening COc1ccccc1Nc1ccc(NC(=O)c2cccc([N+](=O)[O-])c2C)cc1 returned UCH37 inh 5, SENP1 inh 1, NadD block 0, GRIN3A LBD mod 19* and ATG4B inh -8.
CCOc1cccc(NC(=O)c2cccc(F)c2)c1 was read as UCH37 inh 3, SENP1 inh 1, NadD block 2, GRIN3A LBD mod 10* and ATG4B inh -3.
For O=C(NNC(=O)c1ccccc1OCc1ccc(F)cc1)c1ccccc1O the results were UCH37 inh -31, SENP1 inh 0, NadD block -6, GRIN3A LBD mod 23* and ATG4B inh -2.
For COc1ccc(C=C2SC(=O)NC2=O)cc1OC the results were UCH37 inh 11, SENP1 inh 3, NadD block 2, GRIN3A LBD mod 16* and ATG4B inh -5.
For Nn1c(SCC(=O)N2CCCC2=O)nnc1-c1cccs1 the results were UCH37 inh 0, SENP1 inh 1, NadD block -2, GRIN3A LBD mod 4 and ATG4B inh -7.
